The subject of data set [1] is NCI-H460. As to the kind of experiment: Antiproliferative activity against human H460 cells assessed as reduction in cell growth at 8 uM incubated for 72 hrs by CCK-8 assay relative to control. It counts as functional. For orientation: Formazan colour is commonly taken as a measure of viable cells.
Data set [2] deals with Histone deacetylase 1 (Homo sapiens, UniProt Q13547). Description: Potency index, ratio of IC50 of CS055 to IC50 of compound for inhibition of recombinant human HDAC1 using […] as substrate incubated for 10 mins followed by substrate addition and measured after 30 mins by fluorescence based assay.
Data set [3] relates to HeLa. As to the kind of experiment: Cytotoxicity against human HeLa cells assessed as effect on cell morphology at 0.5 to 8 micromol incubated for 48 hrs by microscopic analysis. The settings on record: dose 0.5-8 µmol. It counts as functional, cell-based. The gist of the method:
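Five cancer cell lines treated with compound or DMSO (0.1 %) for 48 h. Morphology inspected by light microscopy at 10× objective.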

In data set [4] the test system is HCT-116. As to the kind of experiment: Induction of cell cycle arrest in human HCT-116 cells assessed as G2/M phase at 0.5 uM incubated for 24 hrs by PI staining based flow cytometry (reference value: 27.46 %). It is filed as functional. The gist of the method: (§1)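 Treatment at 2, 1 and 0.5 μM for 24 h, alongside CS055 and roscovitine, against a DMSO (0.1 %) blank. Cells then stained with propidium iodide and analyzed by flow cytometry.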
Background: Flow cytometry measures light scatter and fluorescence of single cells or particles in a stream.

The subject of data set [5] is HeLa. Description: Induction of cell cycle arrest in human HeLa cells assessed as G2/M phase at 0.5 uM incubated for 24 hrs by PI staining based flow cytometry (reference value: 7.89 %). It counts as functional. The gist of the method: as §1
For data set [6], the system named is A-375. Description: Induction of apoptosis in human A-375 cells assessed as late apoptotic cells at 0.5 uM incubated for 48 hrs by annexin V-FITC and PI staining based flow cytometry (reference value: 2.24 %). It counts as functional.
Data set [7] relates to HCT-116. As to the kind of experiment: Induction of apoptosis in human HCT-116 cells assessed as early apoptotic cells at 2 uM incubated for 48 hrs by annexin V-FITC and PI staining based flow cytometry (reference value: 4.14 %). It is filed as functional.
The test system of data set [8] is HCT-116. Description: Induction of apoptosis in human HCT-116 cells assessed as necrotic cells at 1 uM incubated for 48 hrs by annexin V-FITC and PI staining based flow cytometry (reference value: 0.124 %). It counts as functional.
For data set [9], the system named is HCT-116. As to the kind of experiment: Induction of apoptosis in human HCT-116 cells assessed as early apoptotic cells at 0.5 uM incubated for 48 hrs by annexin V-FITC and PI staining based flow cytometry (reference value: 4.14 %). It is filed as functional.
Data set [10] relates to NCI-H460. As to the kind of experiment: Induction of apoptosis in human NCI-H460 cells assessed as viable cells at 0.5 uM incubated for 48 hrs by annexin V-FITC and PI staining based flow cytometry (reference value: 90.4 %). It counts as functional. The settings on record: read-out: Activity.
The subject of data set [11] is NCI-H460. Description: Induction of apoptosis in human NCI-H460 cells assessed as early apoptotic cells at 0.5 uM incubated for 48 hrs by annexin V-FITC and PI staining based flow cytometry (reference value: 2.88 %). It is filed as functional.
In data set [12] the test system is HeLa. Description: Induction of apoptosis in human HeLa cells assessed as necrotic cells at 2 uM incubated for 48 hrs by annexin V-FITC and PI staining based flow cytometry (reference value: 0.124 %). It counts as functional.
Data set [13] relates to A-375. As to the kind of experiment: Induction of apoptosis in human A-375 cells assessed as necrotic cells incubated for 48 hrs by annexin V-FITC and PI staining based flow cytometry. It is filed as functional, cell-based. The settings on record: dose 0.5-2 µM.
Data set [14] concerns HeLa. As to the kind of experiment: Induction of apoptosis in human HeLa cells assessed as apoptosis rate at 2 uM incubated for 48 hrs by annexin V-FITC and PI staining based flow cytometry relative to control. It counts as functional.
The nature of data set [15]: AUC (0 to t) in ICR mouse at 20 mg/kg, ip measured upto 24 hrs by LC-MS/MS analysis. The settings on record: in vivo.

The source made the active and inactive calls. The calls are words filed in the database; no cut-off is given here.

Histone deacetylase 1, sequence (Q13547 whole entry): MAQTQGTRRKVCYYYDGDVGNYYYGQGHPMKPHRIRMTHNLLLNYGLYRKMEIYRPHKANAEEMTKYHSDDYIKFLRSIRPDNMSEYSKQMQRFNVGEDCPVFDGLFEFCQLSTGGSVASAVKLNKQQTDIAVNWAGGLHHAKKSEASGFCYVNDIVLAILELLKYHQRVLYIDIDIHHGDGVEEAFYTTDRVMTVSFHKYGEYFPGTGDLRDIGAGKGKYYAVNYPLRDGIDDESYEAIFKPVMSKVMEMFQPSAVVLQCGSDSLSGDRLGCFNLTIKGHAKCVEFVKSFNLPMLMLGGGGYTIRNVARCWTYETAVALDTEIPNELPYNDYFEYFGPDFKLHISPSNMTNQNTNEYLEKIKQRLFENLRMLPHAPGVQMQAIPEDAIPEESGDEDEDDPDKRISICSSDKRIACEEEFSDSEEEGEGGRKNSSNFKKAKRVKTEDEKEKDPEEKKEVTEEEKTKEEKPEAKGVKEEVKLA

Broadly, the inhibition is how much of the control response was suppressed. What is called AUC(0-t) is exposure summed from dosing to a finite time, without extrapolation to infinity. In the case of `Cc1ccc(Nc2nc(Cl)nc3c2ncn3Cc2ccc(C(=O)Nc3ccccc3N)cc2)cc1`, the inhibition at 8 µM in [1] was 82.5%. Further, the Ratio IC50 in data set [2] came out at 3. The result in data set [3] was Active. For the same compound, the Activity is reported as 76.99% in [4]; 51.85% in data set [5]; 72.2% in [6]; 76.2% in data set [7]; 0.65% in data set [8]; 60.7% in [9]. For the same compound, the Activity is 6.74% in data set [11], 0.243% in data set [12], “Dose-dependent effect” in data set [13] and 22.36% in data set [14]. Besides, the viability at 0.5 µM in [10] stood at 88.7%. The compound further showed an AUC(0-t) at 24 h in data set [15] of 7240 ng·h/mL.
